# Experiment: Toxicity liver stage against HepG2, at 10uM
# Type: cell-based
# Parameters: test concentration 10 uM, cell line HepG2-A16-CD81EGFP
# Details: human, HepG2-A16-CD81EGFP cells; read-out: INHIBITION
# Procedure, shortened: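 Uninfected HepG2-A16-CD81EGFP cells, 3 × 10^3 per well, 1536-well, plated on prespotted compound at 10 μM final, parasite-free screening media added to match infected plates; puromycin 10 μM positive, DMSO 0.5% negative; run in parallel with 48 h PbLuc assay at 37 °C, 5% CO2; viability by CellTiter-Glo luminescence, normalized to controls.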
row,SMILES,cytotoxicity at 10 µM [%]
1,CC(C)NC(=O)NC[C@H]1OC[C@@H](NCc2cccs2)[C@@H]1O,-1.48
2,O=C(NC[C@H]1OC[C@@H](NCc2ccccc2F)[C@@H]1O)Nc1ccccc1,-7.3
3,Cc1cc(C)nc(N2CCCC(C(=O)Nc3n[nH]c(C(C)C)n3)C2)n1 (stereo unspecified),8.04
4,O=S(=O)(c1ccc(Cl)cc1)N1C[C@@H]2CCN[C@@H]2C1,-1.89
5,CCc1cnc(N2CCC3(CCN(CC)C3=O)CC2)nc1,1.61
6,CNC(=O)N1CCC2(CC1)CN(C)c1ccc(F)cc12,-4.78
7,c1ccc(NCc2cn3c(n2)CN(Cc2ccoc2)CC3)nc1,10.4
8,CCOCC1CN(CCOCc2ccccc2)Cc2c1cnn2C (stereo unspecified),-132
9,Fc1cnc(N2CCOCC3(CCCN(c4cnccn4)C3)C2)nc1 (stereo unspecified),10.6
10,CCN1C(=O)[C@]2(CC[C@@H]3CN(C(=O)NCC(C)C)C[C@@H]32)N=C1C,9.16
11,Cc1cc(O)c(OCC(=O)/N=c2\[nH]c(C)cs2)cn1,6.36
12,CN(C(=O)c1ccccn1)c1nnc(C2CCOC2)s1 (stereo unspecified),0.07
13,CN(C)Cc1cc(C2CCCN(S(=O)(=O)c3cccc(Cl)c3)C2)nn1C (stereo unspecified),0.288
14,CCn1cc(-c2nccnc2C2CCCN(C(C)=O)C2)cn1 (stereo unspecified),-6.03
15,c1cc(C2CCCN2CC2CC2)n[nH]1 (stereo unspecified),-1.75
16,CNC(=O)c1cn[nH]c1C1CCN(Cc2sccc2C)C1 (stereo unspecified),-21.2
17,c1cnc(-c2cnc(N3CCCCC3)nc2C2CCCO2)cn1 (stereo unspecified),-7.16
18,Cc1n[nH]cc1C(=O)N1CCCC(c2cccc(-n3ccnc3)n2)C1 (stereo unspecified),-9.69
19,O=C(NC1CC1)c1cc(C(F)(F)F)cc(C(F)(F)F)n1,6
20,COc1ccc(C2(c3nc(-c4cnn(C)c4)no3)CCOCC2)cc1,11.4
21,Cc1ccc(NC(=O)N2CCC(CO)(Nc3ccccc3)CC2)cc1,-0.405
22,CCOc1nnc(CN2CCC(c3cc4ccccc4[nH]3)CC2)s1,20.6
23,N#CC1(C(=O)N2CCOC(c3ccc(F)cc3)C2)CCCCC1 (stereo unspecified),3.85

row,SMILES,cytotoxicity at 10 µM [%]
1,Cc1nc(CNc2ccccc2CCC(F)(F)F)cs1,-8.47
2,O=C(CC1CCCCC1)N1CCC(O)(C(F)(F)F)C1 (stereo unspecified),-6.58
3,CNC(=O)Cc1noc(-c2cc3c(s2)CCCC3)n1,0.403
4,N#CCCCS(=O)(=O)NC1(c2cccc(Br)c2)CC1,2.99
5,N#CC1COCCN1S(=O)(=O)c1ccc2c(c1)CCC2 (stereo unspecified),4.53
6,CCOc1ccc(CC(=O)N(CCC(=O)OC)CC2CCCO2)cc1 (stereo unspecified),5.04
7,O=C(NCC1(c2ccc(F)cc2)CCCC1)N1CCOC(CO)C1 (stereo unspecified),0.323
8,COC(=O)c1ccc(NC(=O)CCc2ccco2)cc1,-10.5
9,CCCS(=O)(=O)N1CCCN(CCCOC)CC1,7.53
10,O=C(NCC1CCC1)c1ccnc(-n2ccnc2)c1,-3.67
11,COc1ccccc1N1CCN(CC(=O)NC(C)c2ccco2)CC1 (stereo unspecified),-2.58
12,Cc1cc(NC(=O)N2CCCC(CO)C2)nn1-c1ccccc1Cl (stereo unspecified),8.23
13,CS(=O)(=O)Nc1cccc(CNC(=O)c2cccs2)c1,3.86
14,CCCc1cc(C(=O)NCCN2C(=O)c3ccccc3C2=O)[nH]n1,2.29
15,CC(C)c1noc(OCC(=O)N(C)C(C)C)n1,-12.6
16,NC(=O)CCNC(=O)Cc1cccc(I)c1,-1.08
17,O=C(CNc1cccc2c1CCCC2)Nc1ccccc1Br,11.4
18,Cc1nn(C)c(N(C)C)c1CNCc1cccc(Cn2cccn2)c1,1.88
19,CCN(CC(=O)NC(C)C)S(=O)(=O)N1CCCC(C)C1 (stereo unspecified),2.77
20,CC(C)c1ccc(CS(=O)(=O)CC(=O)NCc2ccccc2F)cc1,8.31
21,Cc1cc(C)n(CC2CN(CC(=O)Nc3cccnc3)CCO2)n1 (stereo unspecified),-3.1
22,O=C(c1csc(-c2ncccn2)n1)N1CCN(C2CCCC2)CC1,4.87
23,Cc1cccc(S(=O)(=O)N2CSCC2C(=O)NCC2CC2)c1 (stereo unspecified),-6.14

row,SMILES,cytotoxicity at 10 µM [%]
1,COc1cccc2c1N(Cc1nc(C3CC3)no1)CCC2,11.2
2,Cc1ncccc1C(=O)Nc1ccc2ccn(CCN(C)C)c2c1,4.08
3,CCS(=O)(=O)CC(C)NC(=O)N(C)Cc1cc(Cl)cn1C (stereo unspecified),-1.04
4,Cc1nc(C(NC(=O)C2CCCC2)c2ccccc2F)no1 (stereo unspecified),-3.79
5,O=C(C[S+]([O-])Cc1ccccc1F)N1CCc2sccc2C1 (stereo unspecified),-8.02
6,CNS(=O)(=O)CC(=O)N(Cc1ccccc1)c1ccc(C)cc1,2.53
7,O=C(CN1CCOc2ccc(Cl)cc21)NCc1ncc[nH]1,-0.307
8,N#CCCN(CC(F)(F)F)C(=O)c1cc(-n2cccn2)ccn1,8.93
9,N#Cc1ccc(OC2CCN(C(=O)COCC3CCCO3)CC2)cc1 (stereo unspecified),12.9
10,CCc1noc(CN(C)C(=O)COc2cccc(Cl)c2C)n1,3.86
11,CCN(CC)CCCN1CCC(NC(=O)OC(C)(C)C)CC1,5
12,CS(=O)(=O)CC1(CNc2ccc(C#N)c(C(F)(F)F)c2)CC1,9.95
13,Cc1nc(CC(C)C)sc1C(=O)N1CCC1,15.8
14,O=C(NCCNS(=O)(=O)c1ccc2c(c1)CCCC2)c1ccoc1,0.743
15,CC(NCc1ccncc1)c1cc(F)ccc1N1CCN(C)CC1 (stereo unspecified),-2.98
16,COCCN(Cc1ccc(F)cc1Cl)C(=O)c1cccc[n+]1[O-],8.81
17,CC(=O)N1CC[C@H]2OCC[C@@H](C(=O)Nc3cccnc3C)[C@H]2C1,0.0861
18,Cc1ncc(-c2ccnc(N3CC[C@H](O)C3)n2)c(-c2cccnc2)n1,-8.49
19,Cn1nccc1C(=O)N1CCOC(Cc2ccc(F)cc2)C1 (stereo unspecified),5.08
20,CC(C)c1nc(CN(C)Cc2ccc(O)c(C(=O)O)c2)cs1,-4.24
21,Cc1cccc2c1nc(COCC(=O)O)n2-c1ccc(N)nc1,1.77
22,Cc1cc(NCCc2c[nH]cn2)nc(-c2cccnc2)n1,2.49
23,CCN1CCCC(CN2CCn3nc(CNC(=O)N(C)C)cc3C2)C1 (stereo unspecified),-2.96

row,SMILES,cytotoxicity at 10 µM [%]
1,Cc1nc(-c2ccccc2)c(C(=O)N2CCC3(CC(=O)NC3=O)C2)s1 (stereo unspecified),-3.89
2,COCc1cn(C2CCN(C(=O)c3ccc(F)c(C)c3)CC2)nn1,-0.723
3,Cc1c(C)c(C)c2[nH]c(-c3cn(C4CCNCC4)nn3)nc2c1C,-0.966
4,Cc1[nH]c(=O)[nH]c(=O)c1CN1CCCC(CCc2ccc(F)cc2F)C1 (stereo unspecified),-1.64
5,CN1CCN(C(=O)c2ccnc(N3CCOC(C(F)(F)F)C3)c2)CC1 (stereo unspecified),-11.4
6,CCc1ccc(CN2CCNC(C(=O)N3CCN(C)CC3)C2)nc1 (stereo unspecified),7.68
7,CCC(=O)N1CCCC(Cn2cc(-c3ccc(F)cc3)nn2)C1 (stereo unspecified),2.89
8,COc1cccc(OCC(=O)N2CCC3(CC2)[C@H](O)C[C@@H]3OC)c1,0.866
9,CC(C)N1CCCC(C(=O)NC(C)(C)c2nnc(N)s2)C1 (stereo unspecified),-2.4
10,CC(=O)N[C@@H]1CN(Cc2ccc(F)cc2F)C[C@H]1c1ccc(C)o1,6.39
11,C[C@@H]1CN(Cc2cc3ccccc3n2C)CC[C@]1(C)O,8.35
12,NC(=O)c1ccc(OCCCN2C[C@H](C3CC3)[C@@H](N)C2)cc1,-0.517
13,Cn1c(Cn2cccn2)nnc1C1CCCN(c2ccncc2F)C1 (stereo unspecified),-0.773
14,CNCc1cc(F)ccc1Oc1ccc(F)cc1F,-11
15,CC(NC(=O)CSCC#N)c1ccc(F)cc1 (stereo unspecified),-2.51
16,CN(C)c1ccc(C(=O)N2CCCC2c2cnn(C)c2)cn1 (stereo unspecified),-1.83
17,O=C(O)c1cc(S(=O)(=O)Nc2ccc(F)cc2F)cc2c1OCCO2,-1.2
18,CNC(=O)NC(=O)C(C)N(C)CCCc1cc(-c2ccccc2)no1 (stereo unspecified),-11.6
19,Cn1cc(CN2CCCN(C(=O)c3ccccn3)CC2)cn1,-0.514
20,O=C(c1ccc2c(c1)CCCC2)N1CCN(c2cnccn2)CC1,-1.95
21,Cc1cc2n(n1)CC(CNCc1ccc(-n3ccnc3C)nc1)CN2 (stereo unspecified),-11.7
22,COc1ccccc1C(O)CNC(=O)Nc1cccnc1OC (stereo unspecified),-14.7
23,Cc1nc(C2CCCN2C(=O)c2ccc3c(c2)nc(C)n3C)no1 (stereo unspecified),-9.62

row,SMILES,cytotoxicity at 10 µM [%]
1,CCn1cnnc1CNC(=O)N1CCC(C)CC1,2.64
2,Cc1nc(C2CCCN2C(=O)Cn2cncn2)no1 (stereo unspecified),-2.51
3,Cc1cnn(CC2CCCCN2C(=O)c2cnc3n[nH]c(C)c3c2)c1 (stereo unspecified),-26.2
4,CCc1nc(CN2CCCN(C(=O)C3CCC3)CC2)cs1,5.41
5,CC(C)c1nc(C2CCCN2CCc2ccncc2)no1 (stereo unspecified),-10.8
6,CCOc1ccnc(N2CCN(C(=O)c3cccc(C#N)c3)CC2)n1,-3.34
7,O=C(CN1CCCCC1Cn1cncn1)NCCC1=CCCCC1 (stereo unspecified),-7.59
8,O=C(NCCCNc1ccccc1)c1scnc1Cl,1.83
9,CC(C)(C)c1nnc(CN2CCn3c(nnc3C3CC3)C2)o1,4.45
10,COCC1CN(Cc2cc(C)on2)Cc2cnn(C)c21 (stereo unspecified),6.22
11,O=C(c1ccccc1)N1CCC[C@]2(C[C@@H](OCc3ccncc3)CO2)C1,5.25
12,CN(C)C[C@H]1C[C@@H]2CN(Cc3ccco3)C[C@@H]2O1,-1.66
13,Cc1occc1C(=O)NCC1OCCc2cn(C)nc21 (stereo unspecified),4.33
14,O=C(Cc1ccsc1)N1CCCC2(COCCN(CC3CC3)C2)C1 (stereo unspecified),-127
15,COc1ccc(C(=O)N2CC[C@@H]3[C@H](CC2)N(C)CCS3(=O)=O)cc1,-117
16,O=C(C1CC1)N1CCC2(CCN(Cc3cccc(F)c3)CC2)CC1,-4.07
17,O=C(C[C@@H]1COC[C@H]2CN(Cc3ccc(F)cc3)C[C@@H]12)N1CCCCO1,-2.26
18,Cc1ccc(CN2CCC3(CC2)CCN(Cc2ccco2)CC3)cc1,2.44
19,O=C(NCCNS(=O)(=O)N1CCCCCC1)c1ncccc1O,-6.11

# Source: ChEMBL document CHEMBL4513216, “Probing the Open Global Health Chemical Diversity Library for Multistage-Active Starting Points for Next-Generation Antimalarials” (ACS Infect Dis, 2020)
